Laboratory results reported in article PMC6865048 (Clinical cancer research : an official journal of the …, 2018).
Several values for one entry are separate records, joined by “and”; a condition that tells them apart may be missing. Equal entries are not always repeated. Entries after “also recorded” stand apart in the source; their conditions may differ. Where two headings read alike, the source gives them in different places.

Columns and labels:
[1] = Safety assessment in the phase 0 trial; format: in vivo, human; conditions: single oral dose 100, 200 or 400 mg, 20 glioblastoma patients
In short: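 Twenty adult glioblastoma patients took a single oral dose before tumor resection. Screening collected demographics and medical history. Baseline safety assessments were physical examination, vital signs, ECOG performance status, concomitant medication record, hematology, biochemistry and urinalysis.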

[2] = format: in vivo, human
cleaved caspase-3 (CC3) = experiment: IHC of programmed cell death in resected tumor vs matched archival tissue; format: in vivo, human; conditions: for CC3 apoptotic marker vs matched archival tissue: 8 hours
In short: (§1)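 A 0.5 cm³ re-resection tumor sample, snap-frozen at -80° C, was compared with FFPE tissue from the same patient's initial resection by IHC. Antibody conditions: γH2AX 1:100, 1 h at room temperature; PH3 1:100, overnight at 4°C; CC3 1:50, overnight at 4°C. Staining was quantified by semiquantitative image analysis. Mean fold change was tested against 1.000 by two-sided one-sample t test, or Wilcoxon signed-rank test if non-normal.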

γH2AX = experiment: IHC of double-strand DNA damage in resected tumor vs matched archival tissue; format: in vivo, human; conditions: 8 hours
In short: as §1

Wee1 = conditions: cell-based assays; ref https://ncats.nih.gov/files/AZD1775.pdf; cited from earlier work
[3] = format: in vivo, human; conditions: single oral dose of 400 mg, at 2 to 24 h
In short: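 Adult recurrent glioblastoma patients took a single oral dose before resection. Contrast-enhancing tumor was taken intraoperatively, rinsed in ice-cold PBS, blot-dried, snap-frozen and held at -80° C. EDTA blood was spun at 4°C, 1,500 × g, 10 min. Total drug in plasma and tumor was measured by validated LC/MS-MS, and fraction unbound by equilibrium dialysis. Unbound concentration = total × fraction unbound. Kp and Kp,uu = tumor/plasma total and unbound ratios.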

phosphohistone-3 (PH3) = format: in vivo, human; conditions: for PH3 expression vs matched archival tissue: 8 hours
In short: as §1

[4] = covariate model, estimate (%RSE)
[5] = 8-hour posttreatment interval (discussion)

C=CCn1c(=O)c2cnc(Nc3ccc(N4CCN(C)CC4)cc3)nc2n1-c1cccc(C(C)(C)O)n1 [AZD1775]
tolerability / adverse effects [1]: No drug-related adverse events; also recorded: well-tolerated; no significant adverse effects were observed
CL/F, apparent oral clearance ([2]; base model, estimate (%RSE)): 160 (15) L/hour
IIV of Ka ([2]; base model, estimate (%RSE)): 100 (310) CV%
Ka ([2]; base model, estimate (%RSE)): 2.00 (114) h^−1
B, covariate effect of glomerular filtration rate on CL/F ([2]; covariate model, CL/F = A + B × (GFR - 98), estimate (%RSE)): 1.7 (44)
IIV of Ka [2, 4]: 100 (300) CV%
Ka [2, 4]: 2.10 (111) h^−1
V/F, apparent volume of distribution [2, 4]: 1,500 (17) L
CL/F, apparent oral clearance ([2]; covariate model, typical patient with GFR of 98 mL/minute, estimate (%RSE)): 160 L/hour and 160^a (14) L/hour
interindividual variability of CL/F explained by glomerular filtration rate ([2]; covariate on CL/F): 17%
Vd/F ([2]; human, plasma, oral): 1500 L
first-order absorption rate constant (Ka) ([2]; one-compartment model, single oral dose 100, 200, 400 mg, glioblastoma patients): 2.1 h⁻¹
programmed cell death (cleaved caspase-3 (CC3); [5]): increased threefold
mean increase in CC3 expression (cleaved caspase-3 (CC3); 8-hour time interval, all dose cohorts together (n = 12), P = 0.0727): +112.2%
CC3 apoptotic marker vs matched archival tissue (cleaved caspase-3 (CC3); 200-mg dose cohort): increased most
CC3 apoptotic marker vs matched archival tissue (cleaved caspase-3 (CC3); 400-mg group): modest increase
double-stranded DNA damage measured by γH2AX vs matched archival tissue (γH2AX; 100- and 400-mg dose cohorts): less dramatic
double-stranded DNA damage measured by γH2AX vs matched archival tissue (γH2AX; 200-mg dose cohort): increased
in vitro IC50 for inhibition of Wee1 activity and induction of DNA damage as well as G2 checkpoint escape (Wee1): 0.04 µg/mL
mean unbound AZD1775 tumor concentration [3]: 85 ng/g
cell-cycling (phosphohistone-3 (PH3); [5]): increased over threefold
PH3 expression change (phosphohistone-3 (PH3); 8-hour time interval, all dose cohorts together (n = 12), P = 0.0210): increased significantly
PH3 expression vs matched archival tissue (phosphohistone-3 (PH3); 200-mg dose cohort): Increased expression
PH3 expression vs matched archival tissue (phosphohistone-3 (PH3); 400-mg dose cohort): substantially increased
